Blank lines part the entries; values can stand above or below the compound they belong to.
Experiments:
Cavia porcellus = species on record: Cavia porcellus; experiment: Inhibition of tonic (slow) component of K+ depolarization response in guinea pig ileal longitudinal smooth muscle; format: functional; settings: Muscle tissue
Outline: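 Longitudinal strips of terminal ileum from male guinea pigs (300-500 g) held in aerated physiologic saline under 500 mg resting tension, with isotonic recording. A control maximal response to 80 mM KCl depolarizing saline was taken, followed by washout and 30-min re-equilibration. Antagonist was then equilibrated for 30 min and the K+ response measured again. One concentration per tissue; contraction read in mm from baseline.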

[1] = molecular target: Voltage-gated L-type calcium channel (Cavia porcellus); experiment: Inhibition of [3H]nitrendipine binding to guinea pig ileal longitudinal smooth muscle

- IC50 (Cavia porcellus): 0.59 nM
- IC50 [1]: 8.1 pM
SMILES: CO/C(O)=C1\C(C)=NC(C)=C(C(=O)OCC(C)C)C1c1cccc([N+](=O)[O-])c1 (configuration not stated)

- IC50 (Cavia porcellus): 2.1 nM
- IC50 [1]: 27 pM
SMILES: CO/C(O)=C1\C(C)=NC(C)=C(C(=O)OCC(C)C)C1c1ccccc1C(F)(F)F (configuration not stated)

- IC50 (Cavia porcellus): 3.3 nM
- IC50 [1]: 250 pM
SMILES: CO/C(O)=C1\C(C)=NC(C)=C(C(=O)OCC(C)C)C1c1ccccc1 (configuration not stated)

- IC50 (Cavia porcellus): 0.22 nM
SMILES: CO/C(O)=C1\C(C)=NC(C)=C(C(=O)OCC(C)C)C1c1ccccc1[N+](=O)[O-] (configuration not stated)

Further lines, the compound ahead of its results:

SMILES: CO/C(O)=C1\C(C)=NC(C)=C(C(=O)OCC(C)C)C1c1cccc(OC)c1 (configuration not stated)
- IC50 (Cavia porcellus): 7.1 nM
- IC50 [1]: 2300 pM

SMILES: CO/C(O)=C1\C(C)=NC(C)=C(C(=O)OCC(C)C)C1c1cccc(C#N)c1 (configuration not stated)
- IC50 (Cavia porcellus): 0.27 nM
- IC50 [1]: 13 pM

SMILES: CO/C(O)=C1\C(C)=NC(C)=C(C(=O)OCC(C)C)C1c1ccc(Cl)cc1 (configuration not stated)
- IC50 (Cavia porcellus): 27 nM
- IC50 [1]: 2800 pM

SMILES: CO/C(O)=C1\C(C)=NC(C)=C(C(=O)OCC(C)C)C1c1ccc(F)cc1 (configuration not stated)
- IC50 (Cavia porcellus): 6.8 nM
- IC50 [1]: 1500 pM

SMILES: CO/C(O)=C1\C(C)=NC(C)=C(C(=O)OCC(C)C)C1c1cccc(C(F)(F)F)c1 (configuration not stated)
- IC50 (Cavia porcellus): 15 nM
- IC50 [1]: 140 pM

Source: ChEMBL document CHEMBL1124024, “Crystal structures and pharmacologic activities of 1,4-dihydropyridine calcium channel antagonists of the isobutyl methyl 2,6-dimethyl-4-(substituted phenyl)-1,4-dihydropyridine-3,5-dicarboxylate (nisoldipine) series” (J Med Chem, 1988)
